Results as given in ChEMBL document CHEMBL1149594, “Synthesis and HCV inhibitory properties of 9-deaza- and 7,9-dideaza-7-oxa-2'-C-methyladenosine” (Bioorg Med Chem, 2007).

Key:
[1] = Cytotoxicity against Huh7 cells after 24 hrs by MTS assay; assay type: cell-based, Huh-7; conditions: human
Method in brief: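 Nucleoside cytotoxicity in the replicon-bearing Huh-7 cells, measured by MTS assay after 24 h exposure. Result expressed as CC50.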

Hepatitis C virus [2] = test: Antiviral activity against HCV genotype 1b in Huh7 cells assessed as inhibition of viral RNA replication after 24 hrs by ribonuclease protection assay; assay type: functional, organism-based, Hepacivirus hominis; conditions: Huh-7, 24 h
Method in brief: (§1)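 Huh-7 (HB-1) cells carrying a subgenomic bicistronic neomycin-resistance replicon from HCV genotype 1b. Compound incubated with cells 24 h or 72 h. Intracellular replicon RNA then quantified by in situ ribonuclease protection. EC50 taken as the mean of at least two separate determinations.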

Hepatitis C virus [3] = test: Antiviral activity against HCV genotype 1b in Huh7 cells assessed as inhibition of viral RNA replication after 72 hrs by ribonuclease protection assay; assay type: functional, organism-based, Hepacivirus hominis; conditions: Huh-7, 72 h; method in brief: as §1

EC50 (Hepatitis C virus [2]) | EC50 (Hepatitis C virus [3]) | Structure (SMILES) | CC50 at 24 h [1]
22 µM | 8.1 µM | C[C@@]1(O)[C@H](O)[C@@H](CO)O[C@H]1c1coc2c(N)ncnc12 | > 100 µM
7.45 µM | 1.5 µM | CC(C)[C@H](N)C(=O)O[C@@H]1[C@@H](CO)O[C@@H](n2ccc(N)nc2=O)[C@]1(C)O [VALOPICITABINE] | > 100 µM
0.25 µM | 0.2 µM | C[C@@]1(O)[C@H](O)[C@@H](CO)O[C@H]1n1cnc2c(N)ncnc21 | > 100 µM
> 100 µM | 59.7 µM | C[C@@]1(O)[C@H](O)[C@@H](CO)O[C@H]1c1c[nH]c2c(N)ncnc12 | > 100 µM

Structure (SMILES) | EC50 (Hepatitis C virus [2]) | EC50 (Hepatitis C virus [3]) | CC50 at 24 h [1]
C[C@@]1(O)[C@H](O)[C@@H](CO)O[C@H]1n1ccc2c(N)ncnc21 [BETA-2'-C-METHYL-7-DEAZA-ADENOSINE] | 0.3 µM | 0.11 µM | > 100 µM
